Test results taken from ChEMBL document CHEMBL4138281, “Anti-Staphylococcal Calopins from Fruiting Bodies of Caloboletus radicans” (2018).
In brackets after ≈: the same amount, converted by molar mass. Activity calls are given as the source filed them. No cut-off for these calls is given here.

Key:
[1] = test system: PC-3; experiment: Cytotoxicity against human PC3 cells at 100 uM after 72 hrs by SRB assay; type: functional, cell-based
Procedure, shortened: (§1)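 SRB assay. Cells kept in DMEM with 10% FBS and 1% penicillin–streptomycin at 37 °C, 5% CO2. Seeded at 5 × 10^4 cells/mL, adapted overnight, then exposed to compounds for 72 h. Cells fixed with 10% TCA (30 min, 4 °C), stained with SRB for 30 min, washed with 1% acetic acid, OD read at 540 nm. Paclitaxel positive control; 0.05% DMSO negative control; triplicate.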

[2] = test system: HepG2; experiment: Cytotoxicity against human HepG2 cells at 100 uM after 72 hrs by SRB assay; type: functional, cell-based; procedure, shortened: as §1
[3] = test system: Staphylococcus aureus; experiment: Antimicrobial activity against […] Staphylococcus aureus ATCC 25923 after 18 hrs by MTT based broth dilution assay; type: functional; conditions: ATCC 25923, 18 h
Procedure, shortened: (§2)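 Strains grown 24 h at 37 °C on nutrient agar. Inoculum of 5 × 10^5 CFU set in 0.9% saline against a 0.5 McFarland standard. Compounds serially diluted 0.5–256 μg/mL in Mueller–Hinton broth, inoculated and incubated 18 h at 37 °C; DMSO control; norfloxacin positive control. MTT (5 mg/mL methanolic) added for 20 min; MIC is the lowest concentration with no growth (no yellow-to-blue change); at least three independent determinations.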

[4] = test system: Staphylococcus aureus; experiment: Antimicrobial activity against tetracycline/methicillin-resistant Staphylococcus aureus XU212 after 18 hrs by MTT based broth dilution assay; type: functional; conditions: XU212, 18 h; procedure, shortened: as §2
[5] = test system: Staphylococcus aureus; experiment: Antimicrobial activity against […] Staphylococcus aureus SA1199B after 18 hrs by MTT based broth dilution assay; type: functional; procedure, shortened: as §2
[6] = test system: Staphylococcus aureus; experiment: Antimicrobial activity against methicillin-resistant Staphylococcus aureus EMRSA-15 after 18 hrs by MTT based broth dilution assay; type: functional; conditions: EMRSA-15, 18 h; procedure, shortened: as §2
[7] = test system: Enterococcus faecalis; experiment: Antimicrobial activity against Enterococcus faecalis FF11 at 40 ug/disk after 2 days by disc diffusion method; type: functional, organism-based
Procedure, shortened: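 Bacterial suspension (1 × 10^5 CFU/mL) spread on Mueller–Hinton agar. Paper disks (8 mm) carried 40 μL of a 1000 μg/mL acetone solution, dried, and were placed on the plate. Incubated 2 days at 37 °C; halo diameter measured; mean ± standard error of three replications; azithromycin positive control.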

[8] = test system: Colletotrichum gloeosporioides; experiment: Antimicrobial activity against Colletotrichum gloeosporioides at 40 ug/disk after 5 days by disc diffusion method; type: functional, organism-based
Procedure, shortened: (§3)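 Fungi pre-grown on 10% V8 agar at 25 °C in the dark. A 4 mm mycelial agar block was centred on a 9 cm PDA plate. Paper disks (8 mm) carried 40 μL of a 1000 μg/mL acetone stock, dried, and were set 4 mm from the block. Plates incubated 5 days at 25 °C in the dark; inhibition zone measured in mm; triplicate.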

[9] = test system: Pyricularia oryzae; experiment: Antimicrobial activity against Magnaporthe oryzae Triticum pathotype at 40 ug/disk after 5 days by disc diffusion method; type: functional, organism-based; procedure, shortened: as §3
[10] = test system: Enterococcus faecalis; experiment: Antimicrobial activity against Enterococcus faecalis F1B1 assessed as zone of inhibition at 40 ug/disk after 2 days by disc diffusion method; type: functional; conditions: F1B1, 48 h, read-out: DIZ
Procedure, shortened: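 Disk diffusion on Mueller-Hinton agar spread with bacterial suspension (1 × 10^5 CFU/mL). 40 μL of a 1000 μg/mL acetone solution loaded on an 8 mm paper disk and dried before placement. Incubated 2 days at 37 °C, then diameter of the bacteria-free halo measured. Mean ± standard error of three replicates; azithromycin positive control.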

Compound	Activity [1]	Activity [2]	MIC [3] [µg/mL]	MIC [4] [µg/mL]	MIC [5] [µg/mL]	MIC [6] [µg/mL]	Activity [7]	Activity [8]	Activity [9]	zone of inhibition at 40 µg/disc [10] [mm]
CC1C(=O)[C@@H](O)[C@@]23C[C@H]1O[C@]2(O)O[C@@H]1C(=O)OC[C@@H](C)[C@@H]13 (some centres undefined)	inactive	inactive	64 (≈ 215 µM)	64 (≈ 215 µM)	128 (≈ 429 µM)	64 (≈ 215 µM)	inactive	inactive	inactive	
C[C@@H]1COC(=O)[C@H]2O[C@@](C)(O)[C@@]3(CC=C(CO)C(=O)[C@H]3O)[C@@H]12	inactive	inactive	64 (≈ 205 µM)	64 (≈ 205 µM)	128 (≈ 410 µM)	128 (≈ 410 µM)	inactive	inactive	inactive	
CC(=O)O[C@@H]1[C@@H](O)C(C)=CC[C@]12[C@H]1[C@H](C)COC(=O)[C@H]1O[C@@]2(C)O	inactive	inactive	16 (≈ 47 µM)	32 (≈ 94 µM)	16 (≈ 47 µM)	32 (≈ 94 µM)	inactive	inactive	inactive	
CC1=CC[C@]2([C@H]3[C@H](C)COC(=O)[C@H]3O[C@@]2(C)O)[C@H](O)C1=O	inactive	inactive	32 (≈ 108 µM)		64 (≈ 216 µM)	64 (≈ 216 µM)	inactive	inactive	inactive	7.1
Cc1ccc([C@H]2[C@H](C)COC(=O)[C@H]2O)c(O)c1O	inactive	inactive	64 (≈ 254 µM)	128 (≈ 507 µM)	128 (≈ 507 µM)	128 (≈ 507 µM)	inactive	inactive	inactive	5.6
CC(=O)O[C@@H]1C(=O)OC[C@@H](C)[C@@H]1c1ccc(C)c(O)c1O	inactive	inactive		64 (≈ 217 µM)	128 (≈ 435 µM)	64 (≈ 217 µM)	inactive	inactive	inactive	9.5
COCC1=CC[C@]2([C@H]3[C@H](C)COC(=O)[C@H]3O[C@@]2(C)O)[C@H](O)C1=O	inactive	inactive	64 (≈ 196 µM)	128 (≈ 392 µM)	64 (≈ 196 µM)	128 (≈ 392 µM)	inactive	inactive	inactive	
CC1=CC[C@]2([C@H]3[C@H](C)COC(=O)[C@H]3O[C@@]2(C)O)[C@@H](O)[C@H]1O	inactive	inactive	32 (≈ 107 µM)		64 (≈ 215 µM)	64 (≈ 215 µM)	inactive	inactive	inactive	
CCn1cc(C(=O)O)c(=O)c2cc(F)c(N3CCNCC3)cc21 [NORFLOXACIN]			32 (≈ 100 µM)	32 (≈ 100 µM)	64 (≈ 200 µM)	32 (≈ 100 µM)				
CC(=O)O[C@@H]1[C@@H](OC(C)=O)C(C)=CC[C@]12[C@H]1[C@H](C)COC(=O)[C@H]1O[C@@]2(C)O	inactive	inactive		64 (≈ 167 µM)	64 (≈ 167 µM)		inactive	inactive	inactive	5.5
COCC1=CC[C@]2([C@H]3[C@H](C)COC(=O)[C@H]3O[C@@]2(C)OC)[C@H](O)C1=O	inactive	inactive	128 (≈ 376 µM)	128 (≈ 376 µM)	256 (≈ 752 µM)	256 (≈ 752 µM)	inactive	inactive	inactive	5.5
